According to ChEMBL document CHEMBL3091454, “Improved Cav2.2 Channel Inhibitors through a gem-Dimethylsulfone Bioisostere Replacement of a Labile Sulfonamide” (ACS Med Chem Lett, 2013):
pEC50, pIC50: −log10 of the molar value.

Experiments:
hERG (KCNH2) = hERG (KCNH2) (Homo sapiens, UniProt Q12809); assay: Displacement of [35S]MK-499 from human ERG at 10 uM relative to control; details: probe [35S]MK-499
Outline: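 hERG binding assessed by displacement of [35S]MK-499; percent inhibition at 10 μM test compound.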

CYP3A4 = CYP3A4 (Homo sapiens, UniProt P08684); assay: Inhibition of CYP3A4 (unknown origin) at 10 uM relative to control; format: ADME
Sequence of CYP3A4 (P08684 whole entry): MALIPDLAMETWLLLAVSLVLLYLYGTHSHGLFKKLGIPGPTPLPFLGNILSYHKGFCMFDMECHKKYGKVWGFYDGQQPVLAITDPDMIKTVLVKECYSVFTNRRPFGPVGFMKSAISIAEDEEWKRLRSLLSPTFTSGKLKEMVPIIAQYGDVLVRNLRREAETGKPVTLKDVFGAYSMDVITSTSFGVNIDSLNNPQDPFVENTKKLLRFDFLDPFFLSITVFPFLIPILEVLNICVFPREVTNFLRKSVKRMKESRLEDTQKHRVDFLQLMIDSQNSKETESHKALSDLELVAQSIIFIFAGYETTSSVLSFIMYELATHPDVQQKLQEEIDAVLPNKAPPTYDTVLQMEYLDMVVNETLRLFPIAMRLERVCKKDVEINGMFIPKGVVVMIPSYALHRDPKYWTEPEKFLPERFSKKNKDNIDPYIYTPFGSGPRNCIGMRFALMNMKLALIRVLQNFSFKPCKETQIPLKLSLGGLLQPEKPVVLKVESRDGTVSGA

[1] = target: T1, Nuclear receptor subfamily 1 group I member 2 (Homo sapiens, UniProt O75469); assay: Activation of PXR (unknown origin)
T1 sequence (O75469 whole entry): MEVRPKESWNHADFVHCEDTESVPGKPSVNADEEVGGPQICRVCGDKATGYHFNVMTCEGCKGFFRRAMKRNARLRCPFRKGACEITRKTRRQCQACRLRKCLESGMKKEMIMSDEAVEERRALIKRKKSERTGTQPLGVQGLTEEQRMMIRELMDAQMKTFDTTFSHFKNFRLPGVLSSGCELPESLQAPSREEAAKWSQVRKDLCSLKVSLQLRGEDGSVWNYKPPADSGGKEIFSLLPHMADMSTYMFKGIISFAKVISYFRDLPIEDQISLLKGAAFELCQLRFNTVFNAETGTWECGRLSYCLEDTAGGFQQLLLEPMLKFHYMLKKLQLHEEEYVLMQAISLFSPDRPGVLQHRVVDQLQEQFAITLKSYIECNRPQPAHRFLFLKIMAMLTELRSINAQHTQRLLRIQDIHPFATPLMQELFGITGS

[2] = target: T2, Voltage-dependent N-type calcium channel subunit alpha-1B (Homo sapiens, UniProt Q00975); assay: Inhibition of Cav2.2-mediated calcium influx in HEK cells by FLIPR assay; format: cell-based, HEK293
Outline: (§1)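 Cav2.2 calcium-influx FLIPR assay; compounds screened for percent inhibition at single concentration, active ones titrated for IC50; values averaged over n ≥ 3.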
Target sequence in this assay (Q00975 whole entry): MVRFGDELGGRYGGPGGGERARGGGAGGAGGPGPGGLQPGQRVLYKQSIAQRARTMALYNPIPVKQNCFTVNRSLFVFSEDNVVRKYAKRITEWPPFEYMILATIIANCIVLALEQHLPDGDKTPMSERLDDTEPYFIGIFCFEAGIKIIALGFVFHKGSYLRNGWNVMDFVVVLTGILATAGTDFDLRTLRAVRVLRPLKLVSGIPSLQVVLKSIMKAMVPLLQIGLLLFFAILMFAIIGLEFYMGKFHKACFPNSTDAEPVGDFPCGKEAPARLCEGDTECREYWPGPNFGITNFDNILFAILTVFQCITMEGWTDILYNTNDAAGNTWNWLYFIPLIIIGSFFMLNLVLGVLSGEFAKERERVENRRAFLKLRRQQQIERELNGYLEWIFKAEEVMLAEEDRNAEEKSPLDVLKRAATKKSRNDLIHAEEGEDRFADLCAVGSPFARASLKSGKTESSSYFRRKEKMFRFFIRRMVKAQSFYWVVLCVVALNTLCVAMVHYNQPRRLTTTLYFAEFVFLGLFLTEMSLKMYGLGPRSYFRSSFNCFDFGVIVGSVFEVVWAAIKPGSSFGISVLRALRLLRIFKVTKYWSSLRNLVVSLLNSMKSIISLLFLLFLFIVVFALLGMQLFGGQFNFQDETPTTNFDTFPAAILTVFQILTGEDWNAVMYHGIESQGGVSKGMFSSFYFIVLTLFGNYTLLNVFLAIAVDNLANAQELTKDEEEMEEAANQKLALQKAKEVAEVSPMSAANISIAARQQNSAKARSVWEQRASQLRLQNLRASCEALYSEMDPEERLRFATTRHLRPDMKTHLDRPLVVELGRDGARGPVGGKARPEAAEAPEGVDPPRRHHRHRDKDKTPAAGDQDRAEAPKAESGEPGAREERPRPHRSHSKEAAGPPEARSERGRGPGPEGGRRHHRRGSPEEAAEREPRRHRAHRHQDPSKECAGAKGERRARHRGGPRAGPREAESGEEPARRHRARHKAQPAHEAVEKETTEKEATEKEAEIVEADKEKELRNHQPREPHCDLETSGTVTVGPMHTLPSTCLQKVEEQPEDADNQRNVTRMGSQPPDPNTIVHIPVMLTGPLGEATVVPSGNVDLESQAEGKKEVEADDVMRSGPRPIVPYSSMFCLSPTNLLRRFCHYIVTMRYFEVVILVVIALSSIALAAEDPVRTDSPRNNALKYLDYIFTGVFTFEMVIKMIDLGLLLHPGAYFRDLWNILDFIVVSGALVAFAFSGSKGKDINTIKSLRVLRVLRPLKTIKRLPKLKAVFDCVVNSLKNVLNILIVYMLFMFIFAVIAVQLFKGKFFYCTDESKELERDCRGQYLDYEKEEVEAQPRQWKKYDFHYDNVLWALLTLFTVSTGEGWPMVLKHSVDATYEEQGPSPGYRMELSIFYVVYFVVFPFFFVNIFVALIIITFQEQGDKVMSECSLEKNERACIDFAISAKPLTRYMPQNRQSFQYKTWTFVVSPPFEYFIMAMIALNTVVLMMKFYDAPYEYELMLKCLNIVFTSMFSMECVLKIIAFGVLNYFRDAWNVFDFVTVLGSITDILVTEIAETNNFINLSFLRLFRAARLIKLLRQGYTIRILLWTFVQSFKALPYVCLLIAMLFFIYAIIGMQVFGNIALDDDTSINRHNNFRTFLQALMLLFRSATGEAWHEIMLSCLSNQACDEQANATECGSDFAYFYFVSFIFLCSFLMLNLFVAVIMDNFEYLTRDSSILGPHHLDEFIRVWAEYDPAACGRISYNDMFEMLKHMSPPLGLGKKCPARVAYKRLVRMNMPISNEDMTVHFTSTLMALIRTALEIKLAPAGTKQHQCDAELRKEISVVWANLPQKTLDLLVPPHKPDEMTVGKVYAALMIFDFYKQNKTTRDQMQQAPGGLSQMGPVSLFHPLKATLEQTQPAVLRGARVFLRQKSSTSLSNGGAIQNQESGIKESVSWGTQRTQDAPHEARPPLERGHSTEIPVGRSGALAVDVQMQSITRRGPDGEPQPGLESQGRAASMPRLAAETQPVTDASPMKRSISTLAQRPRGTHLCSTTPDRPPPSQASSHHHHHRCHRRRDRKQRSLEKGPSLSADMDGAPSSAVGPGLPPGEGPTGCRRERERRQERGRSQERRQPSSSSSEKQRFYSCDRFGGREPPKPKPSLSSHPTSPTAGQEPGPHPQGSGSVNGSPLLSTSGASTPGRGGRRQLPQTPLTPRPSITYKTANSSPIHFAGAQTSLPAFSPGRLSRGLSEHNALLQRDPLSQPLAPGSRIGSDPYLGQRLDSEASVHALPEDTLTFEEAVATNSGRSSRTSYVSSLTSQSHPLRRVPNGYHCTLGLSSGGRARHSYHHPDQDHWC

[3] = Metabolic stability in rat liver microsomes assessed as compound remaining at 10 uM after 1 hr in presence of NADPH; format: ADME; details: read-out: Stability
Outline: (§2)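 Liver microsomes (rat or human) incubated with compound and NADPH for 1 h; percent of parent remaining. Table footnote gives 10 μM compound, 1 mM NADPH, 1 mg/mL protein; text gives 1 μM substrate, 1 mg/mL protein.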

Liver microsome [4] = assay: Drug metabolism in rat liver microsomes assessed as 3-(trifluoromethyl)-benzenesulfonamide level after 1 hr in presence of NADPH; format: ADME
[5] = Metabolic stability in human liver microsomes assessed as compound remaining at 10 uM after 1 hr in presence of NADPH; format: ADME; details: read-out: Stability; outline: as §2
Rattus norvegicus [6] = assay: Normalized AUC in rat whole blood at 3 mg/kg, po; format: ADME, organism-based; parameters: dose 3 mg/kg, route oral; details: in vivo
Outline: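 Rats dosed 3 mg/kg orally and 1 mg/kg intravenously; PK parameters derived from whole-blood concentrations. Normalized oral AUC given in μM·h·kg/mg, clearance in mL/min/kg, plus half-life and oral bioavailability.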

Rattus norvegicus [7] = assay: Normalized AUC in rat whole blood assessed as 3-(trifluoromethyl)-benzenesulfonamide level at 3 mg/kg, po; format: ADME, organism-based; parameters: dose 3 mg/kg, route oral; details: in vivo
Outline: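 Rats given a single 3 mg/kg oral dose of parent; whole-blood levels of parent and sulfonamide metabolite followed over time, n = 2 rats. Metabolite AUC normalized to dose (μM·h·kg/mg).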

Liver microsome [8] = assay: Drug metabolism in human liver microsomes assessed as 3-(trifluoromethyl)-benzenesulfonamide level after 1 hr in presence of NADPH; format: ADME
[9] = target: T2, Voltage-dependent N-type calcium channel subunit alpha-1B; assay: Inhibition of Cav2.2-mediated calcium influx in HEK cells at 10 uM by FLIPR assay relative to control; format: cell-based; details: HEK293, 1 uM, in the assay text read “at 1 uM” for “at 10 uM”; outline: as §1
Target sequence in this assay (Q00975 whole entry, looked up): as the sequence (Q00975 whole entry) above

Sequence of hERG (KCNH2) (Q12809 whole entry): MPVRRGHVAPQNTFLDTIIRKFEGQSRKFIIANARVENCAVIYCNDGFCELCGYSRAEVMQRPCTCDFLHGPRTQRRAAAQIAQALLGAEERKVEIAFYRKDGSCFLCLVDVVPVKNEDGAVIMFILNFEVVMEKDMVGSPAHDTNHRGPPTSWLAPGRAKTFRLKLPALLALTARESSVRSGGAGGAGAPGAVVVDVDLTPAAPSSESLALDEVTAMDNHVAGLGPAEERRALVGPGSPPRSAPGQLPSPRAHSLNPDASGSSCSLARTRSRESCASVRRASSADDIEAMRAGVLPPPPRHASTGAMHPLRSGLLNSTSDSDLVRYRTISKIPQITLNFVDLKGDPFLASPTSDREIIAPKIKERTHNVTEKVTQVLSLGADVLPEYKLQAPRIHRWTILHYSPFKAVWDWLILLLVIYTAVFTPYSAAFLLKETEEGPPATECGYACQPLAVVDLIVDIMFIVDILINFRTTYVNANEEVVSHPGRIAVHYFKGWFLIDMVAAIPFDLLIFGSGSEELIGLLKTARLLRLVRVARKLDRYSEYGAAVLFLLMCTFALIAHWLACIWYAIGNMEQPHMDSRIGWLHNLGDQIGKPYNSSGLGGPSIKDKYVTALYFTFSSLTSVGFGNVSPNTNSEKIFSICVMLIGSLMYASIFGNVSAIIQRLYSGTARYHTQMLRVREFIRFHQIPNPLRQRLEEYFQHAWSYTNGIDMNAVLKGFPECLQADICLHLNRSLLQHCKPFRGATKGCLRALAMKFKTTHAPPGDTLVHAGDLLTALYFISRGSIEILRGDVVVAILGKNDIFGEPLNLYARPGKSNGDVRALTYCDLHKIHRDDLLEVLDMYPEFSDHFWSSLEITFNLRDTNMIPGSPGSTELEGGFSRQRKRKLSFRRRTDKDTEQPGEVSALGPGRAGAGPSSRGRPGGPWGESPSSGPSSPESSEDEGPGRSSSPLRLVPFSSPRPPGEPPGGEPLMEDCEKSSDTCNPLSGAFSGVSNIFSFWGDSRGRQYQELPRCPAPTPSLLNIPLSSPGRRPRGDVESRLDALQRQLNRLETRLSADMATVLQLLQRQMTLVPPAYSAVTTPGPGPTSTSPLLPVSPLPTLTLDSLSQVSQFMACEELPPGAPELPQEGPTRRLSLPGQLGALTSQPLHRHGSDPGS

Row | pEC50 [1] | pIC50 [2] | Compound | inhibition at 10 µM (hERG (KCNH2)) [%] | further results
1 | 5.77 | 7.32 | CS(=O)(=O)c1ccc(C(=O)N2CCC(N(C3CC3)S(=O)(=O)c3cccc(C(F)(F)F)c3)CC2)c(OC(F)(F)F)c1 | 63 | inhibition at 10 µM (CYP3A4): 16%
2 |  | 6.43 | CC(C1CCN(C(=O)c2ccc(S(C)(=O)=O)cc2OC(F)(F)F)CC1)S(=O)(=O)c1cccc(C(F)(F)F)c1 (stereo in doubt; 30 en-2) |  | 
3 |  | 6.33 | CCN(C1CCN(C(=O)c2ccccc2OC(F)(F)F)CC1)S(=O)(=O)c1cccc(C(F)(F)F)c1 |  | remaining at 1 h, 10 µM [3]: 3.4%; Drug metabolism (Liver microsome [4]): 0.08 µM; remaining at 1 h, 10 µM [5]: 30%; Drug metabolism (Liver microsome [8]): 1.16 µM
4 |  | 7.06 | CC(C1CCN(C(=O)c2ccc(S(C)(=O)=O)cc2OC(F)(F)F)CC1)S(=O)(=O)c1cccc(C(F)(F)F)c1 (stereo in doubt; 30 en-1) |  | 

The next lines start with the compound.

Row | Compound | pEC50 [1] | pIC50 [2] | inhibition at 10 µM (hERG (KCNH2)) [%] | further results
5 | NC(=O)c1ccc(C(=O)N2CCC(N(C3CC3)S(=O)(=O)c3cccc(C(F)(F)F)c3)CC2)c(C(F)(F)F)c1 | 5.72 | 6.12 | 32 | inhibition at 10 µM (CYP3A4): 61%
6 | CS(=O)(=O)c1ccc(C(=O)N2CCC(N(C3CC3)S(=O)(=O)c3cccc(C(F)(F)F)c3)CC2)c(F)c1 | 5.17 | 6.46 | 78 | 
7 | CS(=O)(=O)c1ccc(Cl)c(C(=O)N2CCC(N(C3CC3)S(=O)(=O)c3cccc(C(F)(F)F)c3)CC2)c1 | 5.57 | 6.47 | 49 | inhibition at 10 µM (CYP3A4): 69%
8 | CS(=O)(=O)c1ccc(F)cc1C(=O)N1CCC2(CCN(S(=O)(=O)c3cccc(C(F)(F)F)c3)CC2)C1 |  | 6.72 |  | 
9 | C[C@@H]1[C@H](N(C2CC2)S(=O)(=O)c2cccc(C(F)(F)F)c2)CN1C(=O)c1cc(F)ccc1S(C)(=O)=O (racemic) |  | 6.42 |  | 
10 | CS(=O)(=O)c1ccc(C(=O)N2CCC(N(C3CC3)S(=O)(=O)c3cccc(C(F)(F)F)c3)CC2)c(Cl)c1 | 4.97 | 6.54 | 32 | inhibition at 10 µM (CYP3A4): 78%
11 | C[C@H]1[C@H](N(C2CC2)S(=O)(=O)c2cccc(C(F)(F)F)c2)CN1C(=O)c1ccc(S(C)(=O)=O)cc1Cl (racemic) |  | 7.32 |  | remaining at 1 h, 10 µM [3]: 4.7%; Drug metabolism (Liver microsome [4]): 0.11 µM; remaining at 1 h, 10 µM [5]: 5.3%; AUC/dose (Rattus norvegicus [6]): 0.017 µM·kg·h/mg; AUC/dose (Rattus norvegicus [7]): 64 µM·kg·h/mg; Drug metabolism (Liver microsome [8]): 0.83 µM
12 | CC1(N(C2CC2)S(=O)(=O)c2cccc(C(F)(F)F)c2)CCN(C(=O)c2cc(F)ccc2S(C)(=O)=O)CC1 |  | 6.15 |  | Drug metabolism (Liver microsome [4]): 0.06 µM; Drug metabolism (Liver microsome [8]): 0.04 µM
13 | CS(=O)(=O)c1ccc(C(=O)N2CCC3(CCN(S(=O)(=O)c4cccc(C(F)(F)F)c4)CC3)C2)c(C(F)(F)F)c1 |  | 6.51 |  | remaining at 1 h, 10 µM [3]: 3.8%; Drug metabolism (Liver microsome [4]): 0.18 µM; remaining at 1 h, 10 µM [5]: 4.2%; Drug metabolism (Liver microsome [8]): 5.13 µM
14 | CS(=O)(=O)c1ccc(C(=O)N2CCC(N(C(=O)c3cccc(C(F)(F)F)c3)C3CC3)CC2)c(OC(F)(F)F)c1 |  |  |  | inhibition [9]: 48%
15 | CS(=O)(=O)c1ccc(F)cc1C(=O)N1CCC(N(C2CC2)S(=O)(=O)c2cccc(C(F)(F)F)c2)C1 (racemic) |  | 6.43 |  | 
